Shown are actives, neighbours in structure and some others; about 2.5% of the full set was active somewhere.
SR-BI DiI-HDL act = activators of SR-BI mediated HDL lipid uptake. 320,000 tested, 0.096% active. activation, % at 12.5 µM. CHO ldlA[mSR-BI] cells, DiI-HDL uptake fluorescence, 3 h; 100 = double the neutral-control signal;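 active means mean replicate activation of at least 60% and every replicate at or above 60%; inconclusive means mean or all-replicate condition met, but not both; inactive means mean below 60% and not all replicates reaching 60%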;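 further: 0% = median plate neutral-control signal and 100% = twice that signal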
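Test system: SR-BI-overexpressing, LDLR-lacking CHO cells. Measured by: DiI fluorescence, bottom read. Medium: Ham's F12 with 0.5% BSA, HEPES 25 mM, pH 7.4. Timing: 3 h uptake period with compound, 37 °C.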
SR-BI HDL uptake = blocks mouse SR-BI lipid uptake from DiI-HDL | ldlA[mSR-BI] CHO cells, DiI-HDL uptake fluorescence, 3 h | inhibition, % at 12.5 µM | Q61009 | 320,000 tested, 0.96% active | AID 488896;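 active means mean replicate inhibition of at least 70% and a set share of replicates each scoring 70 or more; inconclusive means meets just one of the two criteria; inactive means fails both criteria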;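 further: 0% = median of neutral control wells and 100% = median of positive control wells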
Target sequence (Q61009 whole entry, looked up): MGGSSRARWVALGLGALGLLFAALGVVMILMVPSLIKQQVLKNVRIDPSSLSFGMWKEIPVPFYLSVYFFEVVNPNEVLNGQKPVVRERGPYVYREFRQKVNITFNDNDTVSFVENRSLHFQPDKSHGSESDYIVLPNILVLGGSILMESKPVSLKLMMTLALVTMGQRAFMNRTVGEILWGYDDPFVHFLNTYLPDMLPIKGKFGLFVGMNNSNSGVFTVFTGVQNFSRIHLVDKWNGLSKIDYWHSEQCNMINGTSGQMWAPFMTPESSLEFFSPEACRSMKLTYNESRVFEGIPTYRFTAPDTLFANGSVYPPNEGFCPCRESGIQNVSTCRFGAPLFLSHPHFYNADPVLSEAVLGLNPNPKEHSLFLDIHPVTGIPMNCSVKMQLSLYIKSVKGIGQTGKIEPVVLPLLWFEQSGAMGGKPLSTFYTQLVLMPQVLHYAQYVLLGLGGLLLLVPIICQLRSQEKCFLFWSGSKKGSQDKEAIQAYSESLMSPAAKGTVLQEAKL
Vif imaging = blocks HIV Vif function | HEK293T cells, Vif self-association by quenched fluorescence, imaging, 24 h | inhibition, % at 7.49 µM | 340,000 tested, 0.35% active | AID 602346; in the data active means inhibition above about 50%, passing the limit was not always enough; inconclusive means no clear call, values can overlap the other calls; inactive means below about 31%
SMARCA2 activ = SMARCA2 function activation, primary screen. MG213 cells, MMTV-luciferase reporter, dexamethasone, overnight. activation, % at 9.1 µM. AID 652017. 370,000 tested, 1% active; in the data active means activation above about 7.8%;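 further: 0% = vehicle wells and 100% = reference activator wells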
TAG inh = triacylglycerol accumulation inhibition. H9c2 cells, Nile Red lipid (TAG) fluorescence; cells loaded with 200 µM oleic acid. inhibition, % at 12.5 µM. 230,000 tested, 0.66% active. AID 651582;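 active means pattern-corrected inhibition of lipid staining of at least 50% with the nuclear-stain viability signal not falling by more than 50%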;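 further: 0% = DMSO wells and 100% = triacsin C control wells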
An asterisk follows results filed as active; u = inconclusive; x = no result given.

SMILES	SR-BI DiI-HDL act	SR-BI HDL uptake	Vif imaging	SMARCA2 activ	TAG inh
COC(=O)c1ccc(C(=O)OC)c(NS(C)(=O)=O)c1	0.3	-0.3	72.3*	0.3	x
COc1ccc2c(=O)c3c(=O)n(Cc4ccco4)c(-c4cc(OC)c(OC)c(OC)c4)nc3oc2c1	-73.9	73.9*	-3.2	-2.5	x
CCOc1cccc(CNc2ccc(O)cc2)c1OCc1ccc(Cl)cc1Cl	-80.3	80.3*	1.9	-2.1	x
COc1ccccc1-n1c(Cc2cccc3ccccc23)nnc1SCC(=O)O	x	x	x	-0.4	x
COc1ccccc1C(=O)Nc1cc(Cl)ccc1O	-23.6	23.6	-2.1	1.1	3.3
COC(=O)c1cc2c(c3c4ccccc4n(S(=O)(=O)c4ccc(OC)cc4)c13)C(=O)N(C)C2	x	x	x	2.1	x
Cc1cc(S(=O)(=O)N2CCOCC2)c(C)s1	-6.9	6.9	-4.3	-0.9	x
CN(C)C(CNS(=O)(=O)c1cc([N+](=O)[O-])ccc1Cl)c1ccco1 (stereo unspecified)	19.6	-19.6	5.7	7.8*	10.9
COc1ccc(NC(=O)COC(=O)COc2cccc(Br)c2)cc1OC	5.2	-5.2	-5.4	-1.4	16.2
NC(c1csc(NC(=O)Nc2ccccc2Cl)n1)C1CCCCC1 (stereo unspecified)	x	x	-4.9	-4.0	23.8
O=NN(CCF)C(=O)NC1CCS(=O)(=O)CC1	x	x	x	-5.1	x
COc1cc(C(=O)NC2CCCCN(C)C2=O)cc(OC)c1OC (stereo unspecified)	x	x	x	-2.2	x
Nc1ccc(C=C2C=Cc3ccccc32)cc1	-35.1	35.1	10.4	-3.9	11.8
c1ccc(OCCNc2ccn3nc(-c4ccc(OCCN5CCOCC5)cc4)cc3n2)cc1	x	x	x	-2.0	19.6
Cc1cccc(C)c1NC(=O)CNC(=O)Cc1c[nH]c2ccccc12	7.1	-7.1	-12.2	-3.0	1.7
COCCCNc1nc(-c2ccncc2)nc2ccccc12	-75.0	75.0*	x	4.4	44.1
O=C(c1cccs1)N1CCN(C(=O)c2cccs2)C1=S	22.2	-22.2	75.8*	1.5	14.3
CCCCCCCCN1C(=O)[C@@H](CC(=O)N2CCSCC2)C[C@@]2(C(=O)OC)C1=C[C@H](C(C)(C)C)O[C@@H]2C	x	x	x	-1.4	x
CCOc1ccc(-c2cc(C(=O)NCCCn3ccnc3)c3cc(Br)ccc3n2)cc1	-54.9	54.9	61.3*	4.1	22.7
COCCCNc1nc(-c2ccc(Cl)cc2)nc2ccccc12	-85.8	85.8*	-4.2	-1.2	x
COc1ccc(Cl)cc1NC(=O)c1ccccc1C	-86.2	86.2*	x	-1.7	x
O=C(Nc1cccc(Cl)c1)c1nc[nH]c1C(=O)NCCN(CCNC(=O)c1[nH]cnc1C(=O)Nc1cccc(Cl)c1)CCNC(=O)c1[nH]cnc1C(=O)Nc1cccc(Cl)c1	-1.1	1.1	-0.7	3.4	74.6*
CSc1cccc(N2CC(C(=O)NCCC3=CCCCC3)CC2=O)c1 (stereo unspecified)	6.2	-6.2	65.7*	-0.1	-9.4
COc1ccccc1CNC(=O)C(=O)c1cn(CC(=O)N2CCCC2)c2ccccc12	x	77.8*	x	0.3	x
CN(C)S(=O)(=O)c1ccc(NC(=O)COC(=O)C2COc3ccccc3O2)cc1 (stereo unspecified)	12.8	-12.8	67.4*	-1.2	-6.7
SMILES	SR-BI DiI-HDL act	SR-BI HDL uptake	Vif imaging	SMARCA2 activ	TAG inh
CCCCCOc1ccc(Cn2ccnc2)cc1[N+](=O)[O-]	2.9	-2.9	-63.2	1.4	x
COc1ccccc1-n1cnc2cc(NCc3ccccc3O)ccc21	-10.2	10.2	-4.5	3.1	-0.4
Cc1ccc(CN2CCCCC(NC(=O)Nc3ccccc3F)C2=O)cc1 (stereo unspecified)	x	x	x	-3.3	x
CCCCN1CCc2c(c3ccccc3n2Cc2ccccc2)C1	-4.1	4.1	-0.1	-1.2	x
COc1cc(NC(=O)C2CCCN(S(=O)(=O)c3ccc(Cl)s3)C2)cc(OC)c1 (stereo unspecified)	x	x	x	-1.3	x
Cc1cc(C(=O)N/N=C/c2cc(Br)cc(Br)c2OC(=O)c2cccc(F)c2)n[nH]1	-121.5	121.5*	11.2	-2.4	17.9
COc1cc(OC)cc(-c2cc3ccc(OC)cc3cn2)c1	-90.3	90.3*	17.5	7.0	19.4

Bioassay records (PubChem)
